We go through 2 compounds from ChEMBL document CHEMBL4257565, “A phenotypic approach to the discovery of compounds that promote non-amyloidogenic processing of the amyloid precursor protein: Toward a new profile of indirect β-secretase inhibitors” (Eur J Med Chem, 2018).

Data set [1] deals with T1, Beta-secretase 1 (Homo sapiens, UniProt P56817). Description: Inhibition of BACE1 in human SH-SY5Y cells harboring wild type APP695 assessed as increase in alphaCTF level at 3 uM by Western blot method relative to untreated control. Format: cell-based. The method, boiled down:
(§1)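 APP C-terminal fragments (αCTFs and AICD) were detected by Western blot and scored as band intensity. Compounds were tested at 1, 3 and 10 µM.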
A general note: Immunoblotting shows a protein as a band on a membrane.

The target of data set [2] is T1, Beta-secretase 1. Description: Inhibition of BACE1 in human SH-SY5Y cells harboring wild type APP695 assessed as increase in AICD level at 3 uM by Western blot method relative to untreated control. It is filed as cell-based. The method, boiled down: as §1
The target in data set [3] is T1, Beta-secretase 1. Description: Inhibition of BACE1 in human SH-SY5Y cells harboring wild type APP695 assessed as reduction in amyloid beta (1 to 42) level up to 5 uM after 24 hrs by ELISA. Format: cell-based. Summed up: (§2)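 Aβ1-40 and Aβ1-42 levels were measured by ELISA in APPwt-expressing SH-SY5Y cells after compound treatment.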
Data set [4] has as its target T1, Beta-secretase 1. Description: Inhibition of BACE1 in human SH-SY5Y cells harboring wild type APP695 assessed as reduction in amyloid beta (1 to 40) level after 24 hrs by ELISA method. Format: cell-based. The method, boiled down:
as §2

The test system of data set [5] is SH-SY5Y. Description: Inhibition of autophagy in human SH-SY5Y cells harboring wild type APP695 assessed as increase in lipidation of LC3-1 to LC3-2 at 5 uM after 24 hrs by DAPI staining based immunofluorescence assay relative to control. It is filed as functional. Set-up: scale not given: the % may be the effect or the level left. The method, boiled down: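 SY5Y-APPwt cells treated at 5 µM alongside untreated control. LC3-I to LC3-II lipidation quantified from western blot bands. LC3- and p62-positive vesicles scored inside cells by immunofluorescence.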

The test system of data set [6] is Primary neuron. Description: Inhibition of autophagy in C57BL6 mouse primary neuronal cells assessed as increase in p62 expression up to 5 uM after 24 hrs in presence of autophagic inhibitor BafA1 by DAPI staining based immunofluorescence assay. It is filed as functional. The method, boiled down:
(§3)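 Cells were co-treated with compound and the autophagic flux inhibitor bafilomycin A1. p62 and LC3 accumulation were then assessed in SY5Y-APPwt cells and primary neurons.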

The target in data set [7] is T1, Beta-secretase 1. The experiment in a line: Inhibition of recombinant human BACE1 at 10 uM using Mca-S-E-[…]-L-D-AEF-R-K(Dnp)-R-R-NH2 as substrate after 60 mins by fluorescence assay relative to control. Summed up:
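BACE-1 enzymatic activity was followed by cleavage of the fluorogenic peptide Mca-S-E-V-N-L-D-AE-F-R-K(Dnp)-R-R-NH2.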

The target of data set [8] is T1, Beta-secretase 1. The experiment in a line: Inhibition of BACE1 in human SH-SY5Y cells harboring wild type APP695 assessed as reduction in sAPPbeta level up to 5 uM after 24 hrs by DAPI staining based electro-chemiluminescence immunoassay. Format: cell-based.
Data set [9] has as its system SH-SY5Y. The experiment in a line: Cytotoxicity against human SH-SY5Y cells harboring wild type APP695 assessed as reduction in cell viability after 24 hrs by LDH assay. Format: cell-based.
For data set [10], the target named is T1, Beta-secretase 1. The experiment in a line: Inhibition of BACE1 in human SH-SY5Y cells harboring wild type APP695 assessed as increase in AICD level at 3 uM by Western blot method relative to chloroquine. It is filed as cell-based. The method, boiled down:
as §1

Data set [11] concerns the target Beta-secretase 1 (Mus musculus) (UniProt P56818). The experiment in a line: Inhibition of BACE1 in C57BL6 mouse primary neuronal cells assessed as accumulation of AICD level up to 5 uM after 24 hrs by DAPI staining based immunofluorescence assay.
Data set [12] has as its system SH-SY5Y. The experiment in a line: Inhibition of autophagy in human SH-SY5Y cells harboring wild type APP695 assessed as increase in p62 expression up to 5 uM after 24 hrs in presence of autophagic inhibitor BafA1 by DAPI staining based immunofluorescence assay. It is filed as functional, cell-based. Summed up: as §3
Data set [13] has as its system SH-SY5Y. Description: Inhibition of alpha secretase in human SH-SY5Y cells harboring wild type APP695 assessed as increase in sAPPalpha level up to 5 uM after 24 hrs by DAPI staining based electro-chemiluminescence immunoassay. It is filed as cell-based.
Data set [14] addresses T1, Beta-secretase 1. Description: Inhibition of BACE1 in human SH-SY5Y cells harboring wild type APP695 assessed as increase in alphaCTF level at 3 uM by Western blot method relative to chloroquine. It is filed as cell-based. Summed up: as §1
Data set [15] concerns the target T1, Beta-secretase 1. Description: Inhibition of BACE1 in human SH-SY5Y cells harboring wild type APP695 assessed as accumulation of APP-CTF level up to 5 uM after 24 hrs by ELISA. Format: cell-based. (In general: In an ELISA, binding on a coated surface is turned into a signal by an enzyme label.)
Data set [16] has as its target Beta-secretase 1 (Mus musculus) (UniProt P56818). The experiment in a line: Inhibition of BACE1 in C57BL6 mouse primary neuronal cells assessed as increase in mature APP level at 3 to 5 uM after 24 hrs by DAPI staining based immunofluorescence assay relative to control. Set-up: scale not given: the % may be the effect or the level left.
For data set [17], the target named is T1, Beta-secretase 1. The experiment in a line: Inhibition of BACE1 in human SH-SY5Y cells harboring wild type APP695 assessed as increase in mature APP level at 5 uM after 24 hrs by ELISA relative to control. Format: cell-based. The note with it: in the assay text read “by Western blot” for “by ELISA”. Set-up: scale not given: the % may be the effect or the level left. The method, boiled down: (§4)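 Full-length APP was resolved and detected with APP-C17 antiserum as two bands. The 110 kDa band is the immature, neosynthesized form and the 115 kDa band is the mature, glycosylated form. Both bands were quantified against the control condition. This was done in SH-SY5Y-APPwt cells and in primary neuronal cultures.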

The subject of data set [18] is SH-SY5Y. The experiment in a line: Inhibition of autophagy in human SH-SY5Y cells harboring wild type APP695 assessed as increase in lipidation of LC3-1 to LC3-2 up to 5 uM after 24 hrs in presence of autophagic inhibitor BafA1 by DAPI staining based immunofluorescence assay. Format: functional, cell-based. The method, boiled down: as §3
Data set [19] has as its system Primary neuron. Description: Inhibition of autophagy in C57BL6 mouse primary neuronal cells assessed as increase in lipidation of LC3-1 to LC3-2 up to 5 uM after 24 hrs in presence of autophagic inhibitor BafA1 by DAPI staining based immunofluorescence assay. It is filed as functional. The method, boiled down: as §3
Data set [20] relates to Primary neuron. Description: Inhibition of autophagy in C57BL6 mouse primary neuronal cells assessed as increase in lipidation of LC3-1 to LC3-2 at 3 uM after 24 hrs by DAPI staining based immunofluorescence assay. Format: functional. The method, boiled down: (§5)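 Autophagy markers were quantified against control: p62 expression and lipidation of LC3-I into LC3-II. Accumulation of p62- and LC3-positive vesicles was scored by immunofluorescence. This was done in SY5Y-APPwt cells and primary neurons.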

Data set [21] has as its target Beta-secretase 1 (Mus musculus) (UniProt P56818). The experiment in a line: Inhibition of BACE1 in C57BL6 mouse primary neuronal cells assessed as accumulation of APP-CTF level up to 5 uM after 24 hrs by DAPI staining based immunofluorescence assay.
In data set [22] the target is T1, Beta-secretase 1. The experiment in a line: Inhibition of BACE1 in human SH-SY5Y cells harboring wild type APP695 assessed as reduction in amyloid beta (1 to 40) level up to 5 uM after 24 hrs by ELISA. It is filed as cell-based. The method, boiled down:
as §2

The test system of data set [23] is Primary neuron. The experiment in a line: Inhibition of autophagy in C57BL6 mouse primary neuronal cells assessed as increase in p62 expression at 3 uM after 24 hrs by DAPI staining based immunofluorescence assay. Format: functional. The method, boiled down: as §5
Data set [24] in a line: Cytotoxicity against C57BL6 mouse primary neuronal cells assessed as reduction in cell viability after 24 hrs by LDH assay. It is filed as cell-based. The note with it: primary neuron.
The test system of data set [25] is SH-SY5Y. Description: Inhibition of autophagy in human SH-SY5Y cells harboring wild type APP695 assessed as increase in p62 expression at 5 uM after 24 hrs by DAPI staining based immunofluorescence assay relative to control. Format: functional. Set-up: scale not given: the % may be the effect or the level left. The method, boiled down:
as §5

Data set [26] has as its target T1, Beta-secretase 1. The experiment in a line: Inhibition of BACE1 in human SH-SY5Y cells harboring wild type APP695 assessed as accumulation of AICD level up to 5 uM after 24 hrs by ELISA. It is filed as cell-based.
Data set [27] relates to Primary neuron. The experiment in a line: Inhibition of autophagy in C57BL6 mouse primary neuronal cells assessed as increase in p62 expression up to 5 uM after 24 hrs by DAPI staining based immunofluorescence assay. Format: functional. The method, boiled down:
as §5

The subject of data set [28] is Primary neuron. The experiment in a line: Inhibition of autophagy in C57BL6 mouse primary neuronal cells assessed as increase in lipidation of LC3-1 to LC3-2 up to 5 uM after 24 hrs by DAPI staining based immunofluorescence assay. It is filed as functional. The method, boiled down: as §5
In data set [29] the target is T1, Beta-secretase 1. The experiment in a line: Inhibition of BACE1 in human SH-SY5Y cells harboring wild type APP695 assessed as increase in mature APP level up to 5 uM after 24 hrs by ELISA. Format: cell-based. Conditions: in the assay text read “by Western blot” for “by ELISA”. Summed up: as §4
Data set [30] relates to SH-SY5Y. Description: Inhibition of autophagy in human SH-SY5Y cells harboring wild type APP695 assessed as increase in p62 expression up to 5 uM after 24 hrs by DAPI staining based immunofluorescence assay. It is filed as functional, cell-based. The method, boiled down: as §5
Data set [31] deals with SH-SY5Y. Description: Inhibition of autophagy in human SH-SY5Y cells harboring wild type APP695 assessed as increase in lipidation of LC3-1 to LC3-2 up to 5 uM after 24 hrs by DAPI staining based immunofluorescence assay. It is filed as functional, cell-based. Summed up: as §5
Data set [32] addresses Beta-secretase 1 (Mus musculus) (UniProt P56818). Description: Inhibition of BACE1 in C57BL6 mouse primary neuronal cells assessed as increase in mature APP level up to 5 uM after 24 hrs by DAPI staining based immunofluorescence assay relative to control.

The source made the active and inactive calls. The rule behind the calls is not given here.

T1 sequence (P56817 whole entry, the tested form may be a part): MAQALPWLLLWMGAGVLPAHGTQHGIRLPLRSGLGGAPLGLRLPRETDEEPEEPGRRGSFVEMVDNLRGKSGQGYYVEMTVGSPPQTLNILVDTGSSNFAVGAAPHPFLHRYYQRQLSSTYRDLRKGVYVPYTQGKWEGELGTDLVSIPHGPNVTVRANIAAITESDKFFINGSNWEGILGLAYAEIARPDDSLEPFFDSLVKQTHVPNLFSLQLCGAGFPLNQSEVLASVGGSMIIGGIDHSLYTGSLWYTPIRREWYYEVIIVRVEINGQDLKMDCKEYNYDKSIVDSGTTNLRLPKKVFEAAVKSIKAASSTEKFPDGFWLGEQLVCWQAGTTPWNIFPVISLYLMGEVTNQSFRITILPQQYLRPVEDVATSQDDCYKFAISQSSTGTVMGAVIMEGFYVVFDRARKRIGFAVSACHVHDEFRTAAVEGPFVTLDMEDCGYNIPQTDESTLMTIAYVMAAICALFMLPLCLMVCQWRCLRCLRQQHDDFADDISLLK
Beta-secretase 1 (Mus musculus), sequence (P56818 whole entry): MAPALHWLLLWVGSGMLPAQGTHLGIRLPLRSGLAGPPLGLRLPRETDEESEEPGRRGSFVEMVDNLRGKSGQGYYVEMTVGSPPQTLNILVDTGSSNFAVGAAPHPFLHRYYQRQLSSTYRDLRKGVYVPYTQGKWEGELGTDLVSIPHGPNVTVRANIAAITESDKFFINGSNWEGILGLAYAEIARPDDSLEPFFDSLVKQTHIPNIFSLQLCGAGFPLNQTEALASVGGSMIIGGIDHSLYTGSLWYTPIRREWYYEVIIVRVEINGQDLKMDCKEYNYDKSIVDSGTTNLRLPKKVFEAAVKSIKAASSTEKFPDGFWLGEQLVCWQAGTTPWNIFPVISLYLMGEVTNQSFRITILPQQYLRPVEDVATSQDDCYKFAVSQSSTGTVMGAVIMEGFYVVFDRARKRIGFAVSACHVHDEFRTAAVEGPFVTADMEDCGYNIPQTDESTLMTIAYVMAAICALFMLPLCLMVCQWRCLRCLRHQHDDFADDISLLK

With `CN(C)Cc1ccccc1-c1ccc(NCCCN2CCCCC2)c(OCCN2CCCCC2)c1`, the fold change (FC) at Beta-secretase 1 [1] is 30; on Beta-secretase 1 [2], 40; at Beta-secretase 1 [10] it was 3.6; at Beta-secretase 1 [14] it was 6.4. In addition, the inhibition result (at Beta-secretase 1 [3]; with Primary neuron [6]; at Beta-secretase 1 [8]; in data set [11]; in the data set with SH-SY5Y [12]; in the data set with SH-SY5Y [13]) was “Active” each time. Moreover, the inhibition entry (at Beta-secretase 1 [15]; in the data set with SH-SY5Y [18]; in the data set with Primary neuron [19]; with Primary neuron [20]; in data set [21]; at Beta-secretase 1 [22]) was “Active” each time. For the same compound, the inhibition entry in the data set on Primary neuron [23] and on Beta-secretase 1 [26] was “Active” throughout. Also, the IC50 at Beta-secretase 1 [4] is 2.8 µM. The Activity is 591% in the data set on SH-SY5Y [5]; “Non-Toxic” with SH-SY5Y [9]; 130% in data set [16]; 221% on Beta-secretase 1 [17]; “Non-Toxic” in data set [24]; 476% with SH-SY5Y [25]. In addition, at Beta-secretase 1 [7], the inhibition is less than 10%.
As for `CN(C)Cc1ccccc1-c1ccc(NCCCN2CCCCC2)c(OCCC2CCCCC2)c1`, the inhibition entry (in the data set on Primary neuron [27]; in the data set on Primary neuron [28]; at Beta-secretase 1 [29]; with SH-SY5Y [30]; in [11]; on Beta-secretase 1 [15]) was “inactive” in each case. Also, the inhibition entry (with SH-SY5Y [31]; in data set [21]; in [32]; on Beta-secretase 1 [26]) was “inactive” each time. For the same compound, the inhibition result on Beta-secretase 1 [3], at Beta-secretase 1 [8], in the data set with SH-SY5Y [13] and at Beta-secretase 1 [22] was “Active” throughout. In addition, the IC50 at Beta-secretase 1 [4] turned out to be 2.1 µM. In addition, the inhibition at Beta-secretase 1 [7] is less than 10%. In addition, the Activity result (in the data set on SH-SY5Y [9]; in data set [24]) was “Non-Toxic” throughout. In addition, the fold change (FC) on Beta-secretase 1 [10] and at Beta-secretase 1 [14] was 0.1 each time.

A word on the inhibition: it is how much of the control response was suppressed. Usually IC50 stands for the concentration that gives 50% inhibition.
